ChEMBL document CHEMBL3259611, “Suppression of inflammatory responses by handelin, a guaianolide dimer from Chrysanthemum boreale, via downregulation of NF-κB signaling and pro-inflammatory cytokine production” (J Nat Prod, 2014)

Legend:
Format in all cases: functional
RAW264.7 [1] = assay: Antiinflammatory activity in mouse RAW264.7 cells assessed as inhibition of LPS-induced PGE2 production at 20 uM administered 1 hr prior to LPS challenge measured after 20 hrs by EIA relative to control
In short: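 RAW 264.7 cells plated at 3 × 10^5 cells/mL, pretreated with compound for 1 h, then stimulated with 1 μg/mL LPS for 20 h. PGE2 in the supernatant was measured by immunoassay kit. Mean ± SD of triplicates.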

Mus musculus = assay: Antiinflammatory activity in ICR mouse ear edema model assessed as inhibition of TPA-induced ear edema at 20 mg/kg, po administered 30 mins prior to TPA challenge measured after 4 hrs relative to vehicle-treated control
In short: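 ICR mice (male, 18−20 g, 5 weeks old) dosed orally 30 min before TPA (1.0 μg in 20 μL acetone) was applied to inner and outer surfaces of the right ear. Killed by cervical dislocation after 4 h. Edema taken as the weight of a 5 mm punch biopsy of the right ear over the left. Ear homogenates were Western blotted for iNOS, COX-2 and IL-1β.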

Rattus norvegicus = assay: Antiinflammatory activity in rat paw edema model assessed as inhibition of carrageenan-induced paw edema at 20 mg/kg, po administered 30 mins prior to carrageenan challenge measured after 4 hrs relative to vehicle-treated control
In short: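 Male Sprague–Dawley rats (150–170 g, 5 weeks old); compound dissolved in 0.5% CMC-Na and given orally 30 min before subplantar injection of 0.1 mL 1% carrageenan suspension in saline into the right hind paw, with saline injected into the left. Paw volume read by plethysmometer at 0 h and up to 6 h; n = 6.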

RAW264.7 [2] = assay: Antiinflammatory activity in mouse RAW264.7 cells assessed as inhibition of LPS-induced nitric oxide production at 50 uM after 20 hrs by Griess assay relative to control; settings: RAW264.7, 20 h
In short: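 Positive-control run in the same LPS (1 μg/mL, 20 h) RAW 264.7 system. Nitrite was quantified by Griess reaction at 540 nm against a sodium nitrite standard curve. Inhibition expressed relative to vehicle control.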

Cc1ccc(-c2cc(C(F)(F)F)nn2-c2ccc(S(N)(=O)=O)cc2)cc1 [CELECOXIB]
inhibition (INH) (RAW264.7 [1]): 81%

COc1ccc2c(c1)c(CC(=O)O)c(C)n2C(=O)c1ccc(Cl)cc1 [INDOMETHACIN]
inhibition in vivo at 20 mg/kg (Mus musculus): 53%
inhibition in vivo at 20 mg/kg (Rattus norvegicus): 51%

CNC(=N)NCCC[C@H](N)C(=O)O [TILARGININE]
inhibition at 50 µM (RAW264.7 [2]): 74%
